# From PubChem BioAssay
# NF-kB neuron act: compounds increasing NF-kB expression in human neuronal cells; NF-kB reporter expression; stronger effect = higher value; fold change at 12.5 µM; hit rate 1.6% among 190,000; in the data active = fold change above about 3.3
# STAT1 act: activators of IFN-gamma induced STAT1 signaling; activation (% of control), % at 5.5 µM; AID 932; NIH 3T3 STAT1-luciferase reporter, luminescence; 100% = IFN-gamma alone, no compound; hit rate 2.6% among 200,000;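 active = activation above the screen-wide mean activation plus 3 SD, cut at about 130% in these data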;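 note: raw ratio to IFN-gamma control signal so 100% means no change and 0% no light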
# STAT1 inh: inhibitors of IFN-gamma induced STAT1 signaling; NIH 3T3 STAT1-luciferase reporter, luminescence; inhibition, % at 5.5 µM; hit rate 0.35% among 200,000; AID 920;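 active = inhibition above a set limit, the mean inhibition across all tested compounds plus 3 SD, cut at about 34% in these data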;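 note: 0% = IFN-gamma with DMSO and 100% = IFN-gamma with 300 µM nifuroxazide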
# STAT3 activator: activators of IL-6 induced STAT3 signaling. U3A cells, IL-6 STAT3-luciferase reporter, luminescence; 100% = signal with IL-6 EC80 alone. activation (% of control), % at 5.6 µM. hit rate 0.91% among 190,000. AID 871;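 active = activation above the screen-wide mean of compound activation plus 3 SD, cut at about 130% in these data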;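 note: 0% = background luminescence of wells with medium and substrate only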
#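 Test system: Human STAT1-deficient U3A cells with stable STAT3-luciferase reporter | Also added: Interleukin-6, 33 ng/mL | Timing: Compound pre-incubation 1 h before IL-6, then 6 h stimulation at 37 °C | Technique: Luciferase reporter luminescence | Read-out: Percent of IL-6-only median luminescence | Benchmarks: IL-6-only wells as 100% reference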
# APP 5'UTR act: activates APP 5'UTR luciferase reporter. SH-SY5Y APP 5'UTR luciferase reporter, luminescence; zero percent = DMSO vehicle wells. activation, % at 2 µM. hit rate 1% among 190,000;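 active = activation above a set limit, based on mean plus 3 SD of controls, cut at about 140% in these data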
# STAT3 inh-1: inhibitors of IL-6 induced STAT3 signaling | U3A cells, IL-6 STAT3-luciferase reporter, luminescence; host cell line lacks STAT1 | inhibition, % at 5.5 µM | hit rate 0.89% among 190,000;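 active = inhibition above the mean inhibition across all screened compounds plus 3 SD, cut at about 44% in these data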;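 note: 0% = DMSO only wells and 100% = 100 µM nifuroxazide control wells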
# STAT3 inh-2: confirmation of STAT3 signaling inhibitors | U3A cells, IL-6 STAT3 luciferase reporter, luminescence; cell line lacks STAT1 | shares compounds with STAT3 inh-1 | AID 1265 | hit rate 45% among 1,200 | inhibition, % at 5.7 µM;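 active = inhibition above the hit cutoff computed for the primary STAT3 screen, cut at about 44% in these data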;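 note: 0% = IL-6 plus DMSO and 100% = IL-6 plus nifuroxazide control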
# NFkB inh 2: counter-screen for STAT3 inhibitors: NF-kappaB inhibition; shares compounds with STAT3 inh-1; HEK293T NF-kB luciferase reporter, TNF-alpha induced; inhibition, % at 5.7 µM; hit rate 36% among 1,200;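 active = inhibition above the mean of solvent-only control wells plus 3 SD, cutoff set per campaign, cut at about 13% in these data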;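 note: 0% = TNF-alpha with DMSO and 100% = TNF-alpha with MG high control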
# STAT1 inh STAT3c: inhibits STAT1, counter-screen to STAT3 inhibitors; shares compounds with STAT3 inh-1; NIH 3T3 STAT1-luciferase reporter, IFN-gamma induced, luminescence; inhibition, % at 5.7 µM; hit rate 27% among 1,200; AID 1317;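 active = inhibition above the mean plus 3 SD of solvent-only control wells, limit set per screening run, cut at about 16% in these data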;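 note: 0% = DMSO with IFN-gamma and 100% = nifuroxazide control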
# * = called active by the depositor; . = no result given. Rows were chosen to be rich in hits. Some 4.9% of all compounds tested hit in one or more screens of this group.
SMILES,NF-kB neuron act,STAT1 act,STAT1 inh,STAT3 activator,APP 5'UTR act,STAT3 inh-1,STAT3 inh-2,NFkB inh 2,STAT1 inh STAT3c
CCN(CCn1cccn1)Cc1ccccc1OCC(O)CN1CCc2ccccc2C1 (stereo not drawn),1.27,95.0,3.9,106.1,-4.3,-2.5,.,.,.
CCOc1ccc(C(=O)Nc2cccc(C)n2)cc1,4.57*,112.3,-12.5,55.6,143.7*,57.0*,17.5,-12.1,-71.3
CC(=O)c1ccc(N=Nc2ccc(N(C)C)cc2)cc1,3.85*,118.7,-19.3,56.2,134.8,52.5*,47.4*,22.4*,-68.7
COc1ccc(/C=C(\C#N)C(=O)OCC(=O)Nc2c(C)cccc2C(C)C)cc1,1.25,100.9,-1.0,105.0,11.6,-2.1,.,.,.
c1csc(-c2nnc(-c3ccc(N4CCOCC4)cc3)o2)c1,3.38*,114.2,-15.6,55.9,122.3,58.9*,16.6,-25.9,-108.6
CCOC(=O)COc1ccc(S(=O)(=O)NCc2ccncc2)cc1,0.78,80.0,25.8,43.3,.,70.0*,54.9*,12.3,23.0*
COc1cc(SC)ccc1C(=O)Nc1ccc2c(c1)OCCO2,4.61*,130.5*,-33.6,59.2,155.0*,53.7*,5.5,-35.6,-156.3
Cc1cc(NC(=O)c2ccc(-c3ccc(F)c(Cl)c3)o2)no1,1.32,121.6,-25.0,84.8,34.3,24.8,.,.,.
Cc1cc(C(=O)CN2C(=O)c3ccccc3S2(=O)=O)c(C)n1CC1CCCO1 (stereo not drawn),0.32,26.9,78.7*,9.8,-86.0,112.1*,.,.,.
COc1ccc(CC(=O)Nc2cccc(S(=O)(=O)N3CCCCCC3)c2)cc1OC,0.79,95.4,5.2,37.5,-15.9,74.2*,74.6*,27.2*,19.2*
Fc1ccccc1/C=C/c1ccc2ccccc2n1,6.73*,95.5,5.0,40.3,195.5*,72.5*,35.8,30.5*,-14.6
Cc1sc2ncnc(NCC(C)(C)N3CCOCC3)c2c1C,0.71,79.5,24.3,61.2,-8.8,47.2*,56.0*,15.5*,18.5*
Cc1ccc(/C=C/c2nc3ccccc3[nH]2)o1,6.49*,90.3,10.5,58.8,259.1*,53.7*,-15.5,-14.7,-34.3
Cc1ccc(-n2cc(C(=O)c3ccccc3O)cn2)cc1,3.12,89.3,12.0,37.8,100.1,79.1*,34.2,37.3*,-96.7
CC(C)=CCC(C)(C)/C=N/NC(N)=O,.,.,.,.,18.6,.,.,.,.
Cc1ccc(C(=O)n2c(=S)nc3ccccn32)cc1,2.63,150.5*,-54.9,62.0,183.8*,49.6*,13.6,-31.3,-179.6
Cc1ccc(-c2nnc(Oc3ccc(NC(=O)c4ccccc4)cc3)c3ccccc23)cc1,1.04,90.0,11.0,103.9,-3.0,-1.4,.,.,.
C/C(=N\NC(=O)c1ccccc1-n1cccc1)C1CC1,1.13,92.5,8.3,100.7,-0.7,2.3,.,.,.
O=C(N/N=C/c1ccc2cccnc2c1)c1ccco1,3.51*,99.1,0.1,57.7,166.4*,54.6*,19.9,-18.4,-63.2
Fc1ccccc1C1c2[nH]c3ccccc3c2CCN1Cc1cccn1-c1ncccn1 (stereo not drawn),1.23,107.8,-10.6,132.8,11.2,-31.7,.,.,.
Cc1ccc(S(=O)(=O)/N=C(\N)Nc2nc(C)c3cc(C)c(C)cc3n2)cc1,0.98,98.6,-0.1,65.9,-4.3,44.4*,30.4,-7.4,-16.0
N/C(=N\OC(=O)c1ccc2ccccc2c1)c1ccc(Br)cc1,1.1,105.2,-5.8,96.6,11.1,4.3,.,.,.
O=C(Nc1sc2c(c1C(=O)O)CCCCC2)c1ccco1,1.86,121.5,-23.7,98.3,79.3,6.1,.,.,.
CCCCCCn1c(NCC)nc2c1c(=O)n(C)c(=O)n2C,0.97,63.9,39.7*,43.2,-1.9,67.3*,.,.,.
COc1ccc(S(=O)(=O)NC(C)C)cc1C(=O)N1CCOCC1,1.29,102.1,-2.8,97.8,18.7,4.8,.,.,.
SMILES,NF-kB neuron act,STAT1 act,STAT1 inh,STAT3 activator,APP 5'UTR act,STAT3 inh-1,STAT3 inh-2,NFkB inh 2,STAT1 inh STAT3c
COc1ccc(CC(=O)Nc2cccc(SC)c2)cc1OC,1.01,82.5,17.8,63.0,-13.5,47.2*,44.0*,8.6,13.9
CCC(=O)N(Cc1ccco1)c1nc(C(=O)Nc2ccc(Cl)cc2)c(C)s1,1.28,98.6,1.5,109.8,7.5,-13.2,.,.,.
NC(=O)CC1C(=O)N(c2ccc(F)cc2)C(=O)N1NC(=O)CCc1ccccc1 (stereo not drawn),1.05,102.1,-3.7,96.9,11.0,11.2,.,.,.
Cc1c(CN2CCC(CO)(CCOc3ccccc3)CC2)[nH]c2c(Cl)cccc12,0.96,103.0,-5.5,111.7,5.8,-10.0,.,.,.
CCN=c1scc(-c2ccco2)n1/N=C/c1ccc(O)cc1,1.14,110.3,-11.2,85.8,78.5,22.6,.,.,.
CC(Sc1nc2c(cc1C#N)CCCCC2)C(=O)O (stereo not drawn),1.05,97.0,1.1,95.3,26.2,10.8,.,.,.
COc1ccc(N2CC(O)=C(c3nc4ccccc4s3)C2=N)cc1,1.15,109.3,-10.2,108.4,14.1,-3.9,.,.,.
COC(=O)c1ccccc1OCCCOc1ccc(C)cc1OC,1.52,110.2,-11.2,55.1,68.7,58.7*,29.9,-23.7,-97.1
COc1ccc(N=c2scc(-c3ccc(OC)cc3)n2CCO)cc1,1.31,102.6,-2.8,60.4,25.6,51.6*,29.3,-2.2,-9.8
CCC(=O)Nc1cccc(NC(=S)NC(=O)c2ccc(Cl)cc2Cl)c1,1.26,122.4,-25.2,103.4,19.5,-5.2,.,.,.
Oc1ccccc1-c1cc(-c2ccc3c(c2)OCCO3)n[nH]1,8.94*,111.0,-13.8,57.2,210.7*,54.8*,21.1,-44.2,-29.2
CSc1cccc(NC(=O)/C=C/c2ccc(Cl)cc2)c1,1.78,111.2,-12.2,89.2,19.7,19.0,.,.,.
COc1ccccc1NC(=O)CN(Cc1ccco1)C(=O)c1cc2ccccc2o1,0.67,101.7,-1.9,119.2,9.0,-16.9,.,.,.
Cc1ccc2c(c1)C(N1CCCC1=O)CC(c1ccco1)N2 (stereo not drawn),3.72*,93.4,17.8,43.0,126.9,69.7*,37.6,-2.3,-40.8
Cc1cc(C(=O)CSc2nc3ccccc3[nH]2)c(C)n1CC1CCCO1 (stereo not drawn),0.43,73.8,29.4,23.3,188.6*,97.0*,62.9*,22.3*,-57.2
CCN(CC)c1ccc(C=C2C(=O)OC(c3ccccc3)OC2=O)cc1 (stereo not drawn),1.12,103.6,-4.7,93.9,-5.7,17.7,.,.,.
